Screening data (PubChem)
This excerpt belongs to a sample that is enriched for hits.
UPR XBP1 act – activators of adaptive arm of unfolded protein response (XBP1). CHO-XBP1 luciferase reporter, IRE1-XBP1 UPR activation, luminescence; percent of tunicamycin response, DMSO as zero. activation, % at 20 µM. actives 0.33% (n = 330,000). AID 463104;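 active = versus positive control, 20 µM dose yields 30% or more activation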;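 note: 100% = tunicamycin at 10 µg/mL and 0% = DMSO only wells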
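assay system = CHO-XBP1 luciferase reporter cells | amount = 1000 cells/well | buffer or medium = F12 plus 10% FBS | compound dosing = single point, 20 µM final compound, 1% DMSO | incubation = 16-18 h cell attachment at 37 °C, then 6 h compound exposure | detection = Steady-Glo luminescence read | controls = tunicamycin 10 µg/mL and vehicle-only wells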
NOD2-RIPK2 inh – NOD2-RIPK2 protein interaction inhibition; actives 0.38% (n = 360,000); inhibition, % at 4.98 µM; AID 624267; CHO BLA complementation NOD2-RIPK2, CCF4 ratio; in the data active = inhibition above about 21%;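 note: 0% = vehicle only and 100% = reference blocker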
Target sequence (O43353 whole entry, looked up): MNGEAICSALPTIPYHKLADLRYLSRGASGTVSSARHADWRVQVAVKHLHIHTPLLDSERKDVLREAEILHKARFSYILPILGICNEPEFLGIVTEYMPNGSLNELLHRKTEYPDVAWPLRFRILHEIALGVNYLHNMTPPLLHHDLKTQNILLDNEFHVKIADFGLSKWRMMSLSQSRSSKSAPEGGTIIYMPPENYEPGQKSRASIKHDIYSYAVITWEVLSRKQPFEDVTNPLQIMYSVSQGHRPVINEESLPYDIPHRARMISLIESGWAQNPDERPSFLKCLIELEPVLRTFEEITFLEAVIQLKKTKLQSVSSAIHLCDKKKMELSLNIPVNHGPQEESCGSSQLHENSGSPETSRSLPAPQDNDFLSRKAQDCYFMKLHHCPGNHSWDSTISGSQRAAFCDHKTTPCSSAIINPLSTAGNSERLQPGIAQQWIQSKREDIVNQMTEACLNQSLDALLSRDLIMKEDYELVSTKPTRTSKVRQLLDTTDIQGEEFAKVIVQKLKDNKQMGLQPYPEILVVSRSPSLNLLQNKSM
TLR4-MyD88 BLA – TLR4-MyD88 interaction inhibition in cells. O00206+Q99836. HeLa CL3-4 TLR4/MyD88 BLA complementation, FRET ratio. inhibition, % at 8.4 µM. actives 0.18% (n = 200,000). AID 861; in the data active = inhibition above about 25%;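 note: 0% = vehicle and 100% = reference inhibitor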
CHOP inhibitor – CHOP inhibition in unfolded protein response; CHO-K1 CHOP-promoter luciferase, tunicamycin-induced, 15-18 h; inhibition, % at 10 µM; actives 3.8% (n = 220,000);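 active = compounds that reduced the stress-induced luciferase reporter signal by more than about 70% of percent inhibition, limit read from the data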;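 note: 0% = tunicamycin plus vehicle and 100% = wells without tunicamycin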
TLR9-MyD88 block – TLR9-MyD88 interaction inhibition; Q9NR96+Q99836; CHO BLA complementation TLR9-MyD88, CCF4 FRET ratio; inhibition, % at 4.98 µM; actives 0.21% (n = 340,000); AID 504734;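 active = inhibition above the mean over all tested compounds plus 3 SD, cut at about 21% in these data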;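 note: 0% = DMSO only wells and 100% = clavulanate BLA inhibitor control wells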
CHOP UPR activ – activators of apoptotic arm of unfolded protein response (CHOP). CHO-CHOP luciferase reporter, UPR activation, luminescence; percent of tunicamycin response over DMSO baseline. actives 0.34% (n = 330,000). AID 449763. activation, % at 10 µM;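 active = at 10 µM dose, activation of 40% or more, normalized to positive control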;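 note: 100% = tunicamycin at 10 µg/mL and 0% = DMSO alone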
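Evaluation: % reporter activation, DMSO baseline versus tunicamycin full activation; System: CHO-CHOP luciferase reporter cell line; Input: 500 cells/well; Incubation: 6 h compound treatment, 37 °C; Measured by: Steady-Glo luciferase luminescence; Dosing: one dose, 10 µM in 0.5% DMSO; Buffer or medium: F12 medium, 10% FBS; Benchmarks: positive tunicamycin 10 µg/mL, negative DMSO alone.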
CHOP confirm – confirmation of CHOP induction inhibitors. shares compounds with CHOP inhibitor. CHO-CHOP promoter luciferase reporter, tunicamycin-induced, luminescence. inhibition, % at 10 µM. actives 45% (n = 2,100). AID 504437;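 active = mean of three repeat readings of reporter signal inhibition above a set limit, cut at about 70% in these data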;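 note: 0% = tunicamycin plus vehicle and 100% = wells lacking tunicamycin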
Numbers without * were called inactive.

How did Nc1nc(-c2ccc(Br)s2)c(Br)s1 do in these assays?
UPR XBP1 act: 2.4; NOD2-RIPK2 inh: -8.8; TLR4-MyD88 BLA: 5.2; CHOP inhibitor: 97.8*; TLR9-MyD88 block: -3.7; CHOP UPR activ: 3.5; CHOP confirm: 11.0

Results for CN(C)c1ccc(/C=C2\C(=N)N3C(=NC2=O)Sc2cc(S(C)(=O)=O)ccc23)cc1 ?
UPR XBP1 act: 135.9*; CHOP inhibitor: 104.0*; CHOP UPR activ: 16.4; CHOP confirm: -8.8

What do the screens show for `CC(=O)N1CCN(CC(=O)Nc2ccccc2Sc2ccc(Cl)cc2)CC1`?
UPR XBP1 act: 0.3; NOD2-RIPK2 inh: 0.6; TLR4-MyD88 BLA: 4.5; CHOP inhibitor: 16.8; TLR9-MyD88 block: -9.6; CHOP UPR activ: 0.2

Results for N#CC1(NC(=O)CSc2nnc(C3CC3)n2N)CCCCC1 ?
NOD2-RIPK2 inh: 1.8; TLR9-MyD88 block: -7.9

How did O=C(NNc1ccccc1[N+](=O)[O-])Nc1ccc(Cl)c(Cl)c1 do in these assays?
UPR XBP1 act: -1.0; NOD2-RIPK2 inh: 2.0; TLR4-MyD88 BLA: -0.3; CHOP inhibitor: 101.3*; TLR9-MyD88 block: 1.6; CHOP UPR activ: 2.3; CHOP confirm: 71.2*

What do the screens show for `Cc1ccc(-c2nc3cc(NS(=O)(=O)c4ccc(C)cc4)ccc3o2)cc1`?
UPR XBP1 act: 1.2; NOD2-RIPK2 inh: 1.1; TLR4-MyD88 BLA: -4.4; CHOP inhibitor: 105.1*; TLR9-MyD88 block: -0.9; CHOP UPR activ: -0.5; CHOP confirm: 80.0*

What do the screens show for `O=C(Nc1ccc2oc(-c3cccnc3)nc2c1)c1cccnc1`?
UPR XBP1 act: 5.2; NOD2-RIPK2 inh: -2.6; TLR4-MyD88 BLA: 6.9; CHOP inhibitor: 6.1; TLR9-MyD88 block: -1.0; CHOP UPR activ: 1.4

What do the screens show for `CCOc1ccccc1N1CCN(S(=O)(=O)c2ccc3c4c(cccc24)C(=O)N3)CC1`?
UPR XBP1 act: -1.4; NOD2-RIPK2 inh: 3.1; TLR4-MyD88 BLA: 2.4; CHOP inhibitor: 98.9*; TLR9-MyD88 block: -6.8; CHOP UPR activ: -1.1; CHOP confirm: 9.1

Results for O=S(=O)(c1ccccc1)N1CCC(n2nnc3cc(F)ccc32)CC1 ?
UPR XBP1 act: -0.5; NOD2-RIPK2 inh: 2.6; TLR4-MyD88 BLA: -1.3; CHOP inhibitor: -10.6; TLR9-MyD88 block: -6.1; CHOP UPR activ: 0.1

How did Cc1cccc(C)c1N1CCN(c2ccc3nnc(C(F)(F)F)n3n2)CC1 do in these assays?
UPR XBP1 act: 1.4; NOD2-RIPK2 inh: -1.7; TLR4-MyD88 BLA: 11.2; CHOP inhibitor: 106.3*; TLR9-MyD88 block: -8.5; CHOP UPR activ: 2.4; CHOP confirm: 101.5*

What do the screens show for `COc1cccc(-c2cnc3c(NC(C)=O)cc(-c4cccc(C(=O)NCCN(C)C)c4)cn23)c1`?
NOD2-RIPK2 inh: 9.1

What do the screens show for `COc1ccccc1NC(=O)CCCN1C(=O)C2CC=CCC2C1=O` (centres undefined)?
UPR XBP1 act: -9.2; NOD2-RIPK2 inh: -7.4; TLR9-MyD88 block: -4.9; CHOP UPR activ: -0.9

What do the screens show for `O=C(c1ccccc1)c1c[nH]c(C(=O)C(Cl)(Cl)Cl)c1`?
UPR XBP1 act: -1.9; NOD2-RIPK2 inh: -1.6; TLR4-MyD88 BLA: 18.1; CHOP inhibitor: 18.7; TLR9-MyD88 block: 5.6; CHOP UPR activ: -0.3

How did CC(=O)/C=C/n1c(=S)oc2ccccc21 do in these assays?
TLR4-MyD88 BLA: 16.1; CHOP inhibitor: 106.1*; CHOP confirm: 115.8*

What do the screens show for `CC(C)CN(C(=O)CCCSc1nc2ccccc2[nH]1)c1c(N)n(Cc2ccccc2)c(=O)[nH]c1=O`?
UPR XBP1 act: -2.7; NOD2-RIPK2 inh: -9.1; TLR9-MyD88 block: -5.7; CHOP UPR activ: 0.6

Results for O=C1CC(c2ccccc2Br)c2cc3c(cc2N1)CCC3 (centres undefined) ?
UPR XBP1 act: -1.3; TLR4-MyD88 BLA: 4.0; CHOP inhibitor: 101.3*; CHOP UPR activ: -0.8; CHOP confirm: 41.2

Results for CCCCc1ccc(NC(=S)Nc2ccc(Cl)c(S(=O)(=O)N(C)C)c2)cc1 ?
NOD2-RIPK2 inh: -8.1; TLR4-MyD88 BLA: -13.2; CHOP inhibitor: 105.2*; TLR9-MyD88 block: 8.7; CHOP confirm: 82.9*

How did Cc1ccc(/C=N/n2c(C3CCCCC3)n[nH]c2=S)s1 do in these assays?
UPR XBP1 act: 0.8; NOD2-RIPK2 inh: -9.6; TLR4-MyD88 BLA: -2.9; CHOP inhibitor: 104.8*; TLR9-MyD88 block: -8.0; CHOP UPR activ: 2.7; CHOP confirm: 95.6*

How did CC(C)(C)C1CCC(C(=O)OCC(=O)c2ccc[nH]2)CC1 (centres undefined) do in these assays?
UPR XBP1 act: -1.7; NOD2-RIPK2 inh: 0.1; TLR4-MyD88 BLA: 7.9; CHOP inhibitor: 101.1*; TLR9-MyD88 block: 5.6; CHOP UPR activ: 3.8; CHOP confirm: 100.0*

What do the screens show for `COc1cc(-c2nc3ccccc3nc2-c2ccc(O)c(OC)c2)ccc1O`?
UPR XBP1 act: -2.9; NOD2-RIPK2 inh: -12.6; TLR9-MyD88 block: -2.9; CHOP UPR activ: -0.3

Results for COc1cc(NC(=O)c2ccno2)cc(C(=O)Nc2cccc(C(F)(F)F)c2)c1 ?
UPR XBP1 act: 0.0; NOD2-RIPK2 inh: -16.4; CHOP inhibitor: 9.9; TLR9-MyD88 block: 4.7; CHOP UPR activ: -1.0

Results for O=C(OCC(=O)N1CCN(c2ccccc2)CC1)c1ccc(O)cc1O ?
UPR XBP1 act: 0.9; NOD2-RIPK2 inh: 4.7; TLR9-MyD88 block: -4.3; CHOP UPR activ: -1.7

How did COc1cc(C)ccc1S(=O)(=O)NC(=O)C1(C)CCN1C(=O)c1ccc(C2CCCCC2)cc1 (centres undefined) do in these assays?
NOD2-RIPK2 inh: 1.9

Results for CCOC(=O)c1c(CSc2ccccc2)oc2ccc(O)cc12 ?
UPR XBP1 act: 8.5; NOD2-RIPK2 inh: 10.1; TLR4-MyD88 BLA: -12.0; CHOP inhibitor: 105.5*; TLR9-MyD88 block: 3.7; CHOP UPR activ: 0.3; CHOP confirm: 14.5

Results for CC1Nc2nc(NC(=O)C(C)(C)C)[nH]c(=O)c2N(C)C1C (centres undefined) ?
UPR XBP1 act: -1.4; NOD2-RIPK2 inh: -8.1; TLR4-MyD88 BLA: 1.9; CHOP inhibitor: 13.3; TLR9-MyD88 block: -7.9; CHOP UPR activ: 0.1
